Source: ChEMBL document CHEMBL1287651, “Synthesis and in vitro antibacterial activity of fluoroquinolone derivatives containing 3-(N'-alkoxycarbamimidoyl)-4-(alkoxyimino) pyrrolidines” (2010)
Converted amounts (≈) assume the structure as drawn.

Experiments:
Assay type in all cases: functional
[1] = system: Staphylococcus epidermidis; experiment: Antibacterial activity against methicillin-resistant Staphylococcus epidermidis 09-2 after 18 to 24 hrs by twofold serial dilution method
Method in brief: (§1)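 Standard twofold serial agar dilution method on agar media for MIC determination. Screened against representative Gram-positive and Gram-negative strains. Levofloxacin and GMFX served as control drugs.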

[2] = system: Staphylococcus epidermidis; experiment: Antibacterial activity against methicillin-sensitive Staphylococcus epidermidis 09-6 after 18 to 24 hrs by twofold serial dilution method; method in brief: as §1
Pseudomonas aeruginosa [3] = experiment: Antibacterial activity against Pseudomonas aeruginosa 09-35 after 18 to 24 hrs by twofold serial dilution method
Method in brief: (§2)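 MIC determined by the standard twofold serial dilution method on agar media, screening against Gram-positive and Gram-negative strains. Levofloxacin and gemifloxacin were run alongside as reference drugs.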

Enterococcus faecium [4] = experiment: Antibacterial activity against Enterococcus faecium 08-7 after 18 to 24 hrs by twofold serial dilution method; method in brief: as §2
Klebsiella pneumoniae [5] = experiment: Antibacterial activity against Klebsiella pneumoniae 09-23 after 18 to 24 hrs by twofold serial dilution method; method in brief: as §2
[6] = system: Staphylococcus epidermidis; experiment: Antibacterial activity against methicillin-sensitive Staphylococcus epidermidis 09-3 after 18 to 24 hrs by twofold serial dilution method; method in brief: as §1
Streptococcus pneumoniae [7] = experiment: Antibacterial activity against Streptococcus pneumoniae 08-2 after 18 to 24 hrs by twofold serial dilution method; method in brief: as §2
Escherichia coli [8] = experiment: Antibacterial activity against Escherichia coli 08-21 after 18 to 24 hrs by twofold serial dilution method; method in brief: as §2
Enterococcus faecium [9] = experiment: Antibacterial activity against Enterococcus faecium 08-2 after 18 to 24 hrs by twofold serial dilution method; method in brief: as §2
Staphylococcus aureus [10] = experiment: Antibacterial activity against methicillin-sensitive Staphylococcus aureus 08-2 after 18 to 24 hrs by twofold serial dilution method; method in brief: as §1
Enterococcus faecalis [11] = experiment: Antibacterial activity against Enterococcus faecalis 08-10 after 18 to 24 hrs by twofold serial dilution method; method in brief: as §2
Escherichia coli [12] = experiment: Antibacterial activity against Escherichia coli 08-22 after 18 to 24 hrs by twofold serial dilution method; method in brief: as §2
Staphylococcus aureus [13] = experiment: Antibacterial activity against methicillin-resistant Staphylococcus aureus 08-1 after 18 to 24 hrs by twofold serial dilution method; method in brief: as §1
Pseudomonas aeruginosa [14] = experiment: Antibacterial activity against Pseudomonas aeruginosa 09-34 after 18 to 24 hrs by twofold serial dilution method; method in brief: as §2
Pseudomonas aeruginosa [15] = experiment: Antibacterial activity against Pseudomonas aeruginosa 09-33 after 18 to 24 hrs by twofold serial dilution method; method in brief: as §2
Escherichia coli [16] = experiment: Antibacterial activity against Escherichia coli ATCC 25922 after 18 to 24 hrs by twofold serial dilution method; method in brief: as §2
Pseudomonas aeruginosa [17] = experiment: Antibacterial activity against Pseudomonas aeruginosa ATCC 27853 after 18 to 24 hrs by twofold serial dilution method; method in brief: as §2
Staphylococcus aureus [18] = experiment: Antibacterial activity against Staphylococcus aureus ATCC […] after 18 to 24 hrs by twofold serial dilution method; method in brief: as §2
Streptococcus pneumoniae [19] = experiment: Antibacterial activity against Streptococcus pneumoniae 08-4 after 18 to 24 hrs by twofold serial dilution method; method in brief: as §2
[20] = system: Staphylococcus epidermidis; experiment: Antibacterial activity against methicillin-resistant Staphylococcus epidermidis 09-3 after 18 to 24 hrs by twofold serial dilution method; method in brief: as §1
Klebsiella pneumoniae [21] = experiment: Antibacterial activity against Klebsiella pneumoniae 09-21 after 18 to 24 hrs by twofold serial dilution method; method in brief: as §2
Klebsiella pneumoniae [22] = experiment: Antibacterial activity against Klebsiella pneumoniae 09-22 after 18 to 24 hrs by twofold serial dilution method; method in brief: as §2
[23] = system: Staphylococcus epidermidis; experiment: Antibacterial activity against methicillin-resistant Staphylococcus epidermidis 09-4 after 18 to 24 hrs by twofold serial dilution method; method in brief: as §1
Enterococcus faecalis [24] = experiment: Antibacterial activity against Enterococcus faecalis 08-12 after 18 to 24 hrs by twofold serial dilution method; method in brief: as §2
Pseudomonas aeruginosa [25] = experiment: Antibacterial activity against Pseudomonas aeruginosa 09-32 after 18 to 24 hrs by twofold serial dilution method; method in brief: as §2

Row | SMILES | MIC [1] [µg/mL] | MIC [2] [µg/mL] | MIC (Pseudomonas aeruginosa [3]) [µg/mL] | MIC (Enterococcus faecium [4]) [µg/mL] | MIC (Klebsiella pneumoniae [5]) [µg/mL] | MIC [6] [µg/mL] | MIC (Streptococcus pneumoniae [7]) [µg/mL] | MIC (Escherichia coli [8]) [µg/mL] | MIC (Enterococcus faecium [9]) [µg/mL] | MIC (Staphylococcus aureus [10]) [µg/mL] | MIC (Enterococcus faecalis [11]) [µg/mL] | MIC (Escherichia coli [12]) [µg/mL] | MIC (Staphylococcus aureus [13]) [µg/mL] | MIC (Pseudomonas aeruginosa [14]) [µg/mL] | MIC (Pseudomonas aeruginosa [15]) [µg/mL] | MIC (Escherichia coli [16]) [µg/mL] | MIC (Pseudomonas aeruginosa [17]) [µg/mL] | MIC (Staphylococcus aureus [18]) [µg/mL] | MIC (Streptococcus pneumoniae [19]) [µg/mL] | MIC [20] [µg/mL] | further results
1 | CCO/N=C(/N)C1CN(c2c(F)cc3c(=O)c(C(=O)O)cn(CCF)c3c2F)C/C1=N\OC (stereo not given) | 0.25 (≈ 0.533 µM) | 0.25 (≈ 0.533 µM) | > 128 | > 128 | > 128 | 0.5 (≈ 1.07 µM) | 8 (≈ 17 µM) | > 128 | > 128 | 0.25 (≈ 0.533 µM) | > 128 | > 128 | 0.25 (≈ 0.533 µM) | > 128 | > 128 | > 128 | > 128 | 0.25 (≈ 0.533 µM) | 1 (≈ 2.13 µM) | 0.125 (≈ 0.266 µM) | MIC (Klebsiella pneumoniae [21]): > 128 µg/mL; MIC (Klebsiella pneumoniae [22]): 2 µg/mL (≈ 4.26 µM); MIC [23]: 0.25 µg/mL (≈ 0.533 µM); MIC (Enterococcus faecalis [24]): > 128 µg/mL; MIC (Pseudomonas aeruginosa [25]): > 128 µg/mL
2 | CCO/N=C1\CN(c2c(F)cc3c(=O)c(C(=O)O)cn(CCF)c3c2F)CC1/C(N)=N\OCC (stereo not given) | 4 (≈ 8.27 µM) | 8 (≈ 16.5 µM) | > 128 | > 128 | > 128 | 4 (≈ 8.27 µM) | 8 (≈ 16.5 µM) | > 128 | > 128 | > 128 | > 128 | > 128 | 4 (≈ 8.27 µM) | > 128 | > 128 | 128 (≈ 265 µM) | 128 (≈ 265 µM) | 2 (≈ 4.14 µM) | 8 (≈ 16.5 µM) | 4 (≈ 8.27 µM) | MIC (Klebsiella pneumoniae [21]): > 128 µg/mL; MIC (Klebsiella pneumoniae [22]): > 128 µg/mL; MIC [23]: 4 µg/mL (≈ 8.27 µM); MIC (Enterococcus faecalis [24]): > 128 µg/mL; MIC (Pseudomonas aeruginosa [25]): > 128 µg/mL
3 | CO/N=C1\CN(c2c(F)cc3c(=O)c(C(=O)O)cn(CCF)c3c2F)CC1/C(N)=N\OC (stereo not given) | 2 (≈ 4.39 µM) | 0.25 (≈ 0.549 µM) | 64 (≈ 141 µM) | > 128 | > 128 | 0.25 (≈ 0.549 µM) | 4 (≈ 8.78 µM) | > 128 | > 128 | 0.25 (≈ 0.549 µM) | 64 (≈ 141 µM) | > 128 | 0.125 (≈ 0.274 µM) | > 128 | > 128 | 128 (≈ 281 µM) | 32 (≈ 70.3 µM) | 0.125 (≈ 0.274 µM) | 2 (≈ 4.39 µM) | 0.125 (≈ 0.274 µM) | MIC (Klebsiella pneumoniae [21]): > 128 µg/mL; MIC (Klebsiella pneumoniae [22]): 4 µg/mL (≈ 8.78 µM); MIC [23]: 0.125 µg/mL (≈ 0.274 µM); MIC (Enterococcus faecalis [24]): > 128 µg/mL; MIC (Pseudomonas aeruginosa [25]): 64 µg/mL (≈ 141 µM)
4 | CCO/N=C1\CN(c2c(F)cc3c(=O)c(C(=O)O)cn(CCF)c3c2F)CC1/C(N)=N\OC (stereo not given) | > 128 | 0.25 (≈ 0.533 µM) | > 128 | > 128 | > 128 | 0.25 (≈ 0.533 µM) | > 128 | > 128 | > 128 | > 128 | > 128 | > 128 | 4 (≈ 8.52 µM) | > 128 | > 128 | > 128 | > 128 | 2 (≈ 4.26 µM) | > 128 | 0.25 (≈ 0.533 µM) | MIC (Klebsiella pneumoniae [21]): > 128 µg/mL; MIC (Klebsiella pneumoniae [22]): > 128 µg/mL; MIC [23]: 0.125 µg/mL (≈ 0.266 µM); MIC (Enterococcus faecalis [24]): > 128 µg/mL; MIC (Pseudomonas aeruginosa [25]): > 128 µg/mL
